Assay results as given in ChEMBL document CHEMBL4842317, “Discovery of novel 3-hydroxyandrosta-5,7-Diene-17-Carboxylic acid derivatives as anti-inflammatory bowel diseases (IBD) agents” (Eur J Med Chem, 2021).
Active and inactive are the calls of the source. No cut-off for these calls is given here.

Legend:
RAW264.7 [1] = assay: Cytotoxicity against mouse RAW264.7 cells assessed as reduction in cell viability at 3 to 100 uM incubated for 24 hrs by MTT assay; assay type: cell-based; details: raw264.7, 24 h, dose 3-100 µM
In short: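 RAW 264.7 cells are seeded at 1.0 × 10^4 per well and incubated overnight. Compounds are added at concentrations from 100 μM downward, with or without LPS (100 ng/mL), for 24 h. MTT (0.5 mg/mL) is added for 4 h and the formazan is dissolved in DMSO for the read-out.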

RAW264.7 [2] = assay: Antiinflammatory activity against mouse RAW264.7 cells assessed as decrease in LPS-induced TNF-alpha mRNA expression at 20 uM in presence of LPS by qRT-PCR analysis; assay type: functional, cell-based
In short: (§1)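 RAW 264.7 cells are grown 12 h in six-well plates, then exposed to LPS (100 ng/ml) plus compound for 8 h. Reverse transcription is followed by SYBR Green qPCR with GAPDH as internal control. Relative expression is calculated by 2^-ΔΔCT versus the untreated control. Mean + SD from three independent experiments.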

RAW264.7 [3] = assay: Antiinflammatory activity against mouse RAW264.7 cells assessed as inhibition of LPS-induced IL-1 beta production measured after 24 hrs in presence of LPS by ELISA; assay type: functional, cell-based; details: dose 0.31-20 µM
In short: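 RAW 264.7 cells are seeded at 2 × 10^5 per well, grown 12 h, and given 100 ng/mL LPS with compound at 0.31 to 20 μM for 24 h. Supernatant IL-1β and IL-6 are quantified by ELISA. Mean + SD, n = 3.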

RAW264.7 [4] = assay: Antiinflammatory activity against mouse RAW264.7 cells assessed as decrease in LPS-induced NF-kappB mRNA expression at 20 uM in presence of LPS by qRT-PCR analysis; assay type: functional, cell-based; in short: as §1
RAW264.7 [5] = assay: Inhibition of PI3K/Akt signaling in mouse RAW264.7 cells assessed as inhibition of LPS-induced Akt phosphorylation at 1.25 uM in presence of LPS by western blot analysis; assay type: cell-based
In short: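 Lysates of LPS-stimulated RAW 264.7 cells (20–30 μg protein) are run on 10% SDS-PAGE, blotted, blocked with 5% milk, probed overnight at 4 °C (1:5,000), then detected with HRP secondary and ECL. Actin, GAPDH or H3 (nuclear fraction) serve as loading controls, with densitometry ratios. Blots are representative of three independent experiments; mean + SD (n = 3).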

Mus musculus [6] = assay: Antiinflammatory activity against DSS-induced colitis C57BL/6 mouse model assessed as colon with intact structure with few inflammatory cells at 50 to 100 mg/kg, ip administered for 7 days by hematoxylin and eosin staining based microscopic analysis; assay type: functional, organism-based; details: dose 50-100 mg/kg, time 7.0 day
In short: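 DSS colitis (3.5% DSS, male C57BL/6 mice, n=5 per group) with 7-day intraperitoneal dosing in saline/castor oil/ethanol/DMSO vehicle. Colons are fixed in formalin, paraffin-embedded and stained with H&E (viewed at 200X). Separately, sections undergo CD86 immunohistochemistry (citrate antigen retrieval, 3% H2O2 block, 1:200 primary and HRP secondary, hematoxylin counterstain) viewed at 400X.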

Mus musculus [7] = assay: Antiinflammatory activity against DSS-induced colitis C57BL/6 mouse assessed as decrease in IL-1beta level in colon at 50 mg/kg, ip administered for 7 days; assay type: functional, organism-based; details: time 7.0 day
In short: (§2)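 Male C57BL/6 mice, 6 weeks old, 5 per group, given 3.5% DSS solution plus daily intraperitoneal drug (100 μL, in saline/castor oil/ethanol/DMSO 70:10:15:5) for 7 days. Colons collected after sacrifice. IL-1β is normalised per milligram of colonic protein. p-IκB-α and p-p65 in colonic protein are measured by Western blot. Bars give mean + SD.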

Mus musculus [8] = assay: Antiinflammatory activity against DSS-induced colitis C57BL/6 mouse assessed as decrease in p-IkB alpha level in colon at 50 mg/kg, ip administered for 7 days by western blot analysis; assay type: functional, organism-based; details: time 7.0 day; in short: as §2
Mus musculus [9] = assay: Antiinflammatory activity against DSS-induced colitis C57BL/6 mouse assessed as decrease in p-p65 level in colon at 25 mg/kg, ip administered for 7 days by western blot analysis; assay type: functional, organism-based; details: time 7.0 day; in short: as §2
Mus musculus [10] = assay: Antiinflammatory activity against DSS-induced colitis C57BL/6 mouse model assessed as reduction in scores of stool consistency and bleeding at 25 to 100 mg/kg, ip administered for 7 days by immunohistochemistry analysis; assay type: functional, organism-based; details: dose 25-100 mg/kg, time 7.0 day

For `C[C@]12CC[C@H]3[C@@H](CC=C4C[C@@H](O)CC[C@@]43C)[C@@H]1CC[C@@H]2C(=O)n1ccnc1`, the Activity (RAW264.7 [1]) was “Non-Toxic”, the Activity (RAW264.7 [2]) was “inactive” and the Activity (RAW264.7 [3]) was “Dose-Dependent Effect”. The Activity (RAW264.7 [4]) was “Active”, the inhibition (RAW264.7 [5]) was “Active” and the Activity (Mus musculus [6]) was “Active”. The Activity (Mus musculus [7]) was “Active”, the Activity (Mus musculus [8]) was “Active” and the Activity (Mus musculus [9]) was “Active”. The Activity (Mus musculus [10]) was “Active”.
